Measured values of several laboratories.
Each line is one published result; the experiments were not run side by side.

CC1(CC(F)(F)F)NC(=O)N(c2ccc(F)c(C(F)(F)F)c2)C1=O (centres unmarked)
microsomal CLint (metabolic stability; human, liver microsomes): < 7 µL/min/mg

Cc1[nH]c(C)c(S(=O)(=O)Nc2ccc(S(F)(F)(F)(F)F)c(Cl)c2)c1C(=O)N1CCC(F)(F)C1
microsomal CLint (metabolic stability; rat, liver microsomes): 20.5 µL/min/mg

CC(C)CCC(=O)N[C@H]1[C@H]([C@H](O)[C@H](O)CO)OC(C(=O)O)=C[C@@H]1O
logD (shake flask; aqueous buffer; 2 h, pH 7.4): -0.88

O=C1NC2(CCC2)C(=O)N1c1ccc(F)c(C(F)(F)F)c1
microsomal CLint (metabolic stability; human, liver microsomes): 11 µL/min/mg

Cc1[nH]c(C)c(S(=O)(=O)Nc2ccc(S(=O)(=O)F)c(Cl)c2)c1C(=O)N1CCC(F)(F)C1
microsomal CLint (metabolic stability; human, liver microsomes): 31.7 µL/min/mg

CC(C)CC(=O)OC[C@H]1O[C@@](C#N)(c2ccc3c(N)ncnn23)[C@H](O)[C@@H]1O
CC50 (HEp-2; cell growth or viability, CCK-8; 5 days): > 100 µM

N#C[C@@]1(n2ccc(N)nc2=O)O[C@H](CO)[C@@H](O)[C@H]1O
CC50 (Calu-3; cell growth or viability): > 100 µM

CC/C(=C(\c1ccccc1)c1ccc(OCCN(C)C)cc1)c1ccccc1
IC50 (MCF7; cell growth or viability, resazurin; 72 h): 18.2 µM

CC(C)Cc1cn([C@H]2[C@H]([C@H](O)[C@H](O)CO)OC(C(=O)O)=C[C@@H]2O)nn1
logD (shake flask; aqueous buffer; 2 h, pH 7.4): -0.54

CC(C)(C)[C@H](NC(=O)C(F)(F)F)C(=O)N1C[C@H]2[C@@H]([C@H]1C(=O)N[C@H](C#N)C[C@@H]1CCNC1=O)C2(C)C
CC50 (Calu-3; cell growth or viability): > 100 µM

COc1ccc(NC(=O)N2CCCCN3[C@H](CN(C)C)[C@H](c4ccc(C#Cc5ccccc5)cc4)[C@@H]3C2)cc1
CC50 (THP-1; cell growth or viability, ATP luminescence; 72 h): 2.87 µM
